# Measurements: ChEMBL document CHEMBL1149899 (J Med Chem, 2008)
# Key:
# [1] = Inhibition of ATPase activity of yeast Hsp90; parameters: species or system Saccharomyces cerevisiae
# [2] = Binding affinity to yeast Hsp90 by isothermal titration calorimetry; parameters: species or system Saccharomyces cerevisiae
# [3] = Antitumor activity against human LXF 526L cells; format: functional, cell-based
# Summary of the method: (§1)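 Panel of 38 human solid-tumour cell lines, each tested in a monolayer proliferation assay. Growth inhibition was expressed as IC50 and IC70 values. Testing was run at Oncotest.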
# [4] = Antitumor activity against human MEXF 462NL cells; format: functional, cell-based; summary of the method: as §1
# [5] = Antitumor activity against human BXF T24 cells; format: functional, cell-based; settings: T-24; summary of the method: as §1
# [6] = Antitumor activity against human MEXF 394NL cells; format: functional, cell-based; summary of the method: as §1
# [7] = Antitumor activity against human RXF 486L cells; format: functional, cell-based; summary of the method: as §1
# [8] = Antitumor activity against human BXF 1218L cells; format: functional, cell-based; summary of the method: as §1
# [9] = Antitumor activity against human OVXF 1619L cells; format: functional, cell-based; summary of the method: as §1
# [10] = tested on: DU-145; experiment: Degradation of cRaf1 in human DU145 cell lysate by Western blot; format: functional, cell-based
# Summary of the method: (§2)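 DU145 prostate cancer cells were exposed to 1 or 10 µM, with time points including 48 and 96 h. Cell lysates were probed by Western blot for ErbB2, cRaf1, Hsp90 and Hsp70.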
# [11] = tested on: MCF7; experiment: Antitumor activity against human MAXF MCF7 cells; format: functional, cell-based; summary of the method: as §1
# [12] = tested on: DU-145; experiment: Antitumor activity against human PRXF DU145 cells; format: functional, cell-based; summary of the method: as §1
# [13] = Antitumor activity against human MEXF 514L cells; format: functional, cell-based; summary of the method: as §1
# [14] = Antitumor activity against human RXF 944L cells; format: functional, cell-based; summary of the method: as §1
# [15] = Antitumor activity against human PRXF PC3M cells; format: functional, cell-based; settings: PC-3M; summary of the method: as §1
# [16] = Antitumor activity against human HNXF 536L cells; format: functional, cell-based; summary of the method: as §1
# [17] = Antitumor activity against human MAXF 401NL cells; format: functional, cell-based; summary of the method: as §1
# [18] = Antitumor activity against human LXF H640 cells; format: functional, cell-based; summary of the method: as §1
# [19] = tested on: CWR22R; experiment: Antitumor activity against human PRXF 22RV1 cells; format: functional, cell-based; summary of the method: as §1
# [20] = tested on: SW-620; experiment: Antitumor activity against human CXF SW620 cells; format: functional, cell-based; summary of the method: as §1
# [21] = tested on: DU-145; experiment: Antitumor activity against human DU145 tumor xenografted mouse assessed delay for tumor quadrupling time at 10 mg/kg, ip; format: functional; settings: route intraperitoneal
# [22] = Antitumor activity against human GXF 251L cells; format: functional, cell-based; summary of the method: as §1
# [23] = tested on: UO-31; experiment: Antitumor activity against human RXF UO31 cells; format: functional, cell-based; summary of the method: as §1
# [24] = tested on: DU-145; experiment: Antitumor activity against human DU145 tumor xenografted mouse assessed delay for tumor doubling time at 10 mg/kg, ip; format: functional; settings: route intraperitoneal
# [25] = Antitumor activity against human CXF HCT116 cells; format: functional, cell-based; settings: HCT-116; summary of the method: as §1
# [26] = tested on: SF-268; experiment: Antitumor activity against human CNXF SF268 cells; format: functional, cell-based; summary of the method: as §1
# [27] = Antitumor activity against human PAXF 165L cells; format: functional, cell-based; summary of the method: as §1
# [28] = tested on: OVCAR-3; experiment: Antitumor activity against human OVCAR-3 cells; format: functional, cell-based; summary of the method: as §1
# [29] = Antitumor activity against human CNXF 498NL cells; format: functional, cell-based; summary of the method: as §1
# [30] = Antitumor activity against human RXF 393NL cells; format: functional, cell-based; summary of the method: as §1
# [31] = Antitumor activity against human PRXF LNCAP cells; format: functional, cell-based; summary of the method: as §1
# [32] = Antitumor activity against human PXF 1752L cells; format: functional, cell-based; summary of the method: as §1
# [33] = Antitumor activity against human LXF 1121L cells; format: functional, cell-based; summary of the method: as §1
# [34] = tested on: DU-145; experiment: Antitumor activity against human DU145 tumor xenografted mouse at 10 mg/kg, ip measured on day 31; format: functional; settings: route intraperitoneal
# [35] = Antitumor activity against human PAXF PANC1 cells; format: functional, cell-based; settings: PANC-1; summary of the method: as §1
# [36] = tested on: DU-145; experiment: Degradation of ErbB2 in human DU145 cell lysate by Western blot; format: functional, cell-based; summary of the method: as §2
# [37] = Antitumor activity against human […] 1138L cells; format: functional, cell-based; summary of the method: as §1
# [38] = Antitumor activity against human MEXF 520L cells; format: functional, cell-based; summary of the method: as §1
# [39] = Antitumor activity against human MEXF 276L cells; format: functional, cell-based; settings: MEXF276L; summary of the method: as §1
# [40] = tested on: Mus musculus; experiment: Toxicity in human DU145 cells xenografted mouse assessed as loss of body weight at 10 mg/kg, ip on day 3; format: organism-based, DU-145; parameters: dose 10 mg/kg, route intraperitoneal; settings: in vivo
# [41] = Antitumor activity against human LXF 529L cells; format: functional, cell-based; summary of the method: as §1
# [42] = Antitumor activity against human OVXF 899L cells; format: functional, cell-based; summary of the method: as §1
# [43] = Antitumor activity against human LXF 289L cells; format: functional, cell-based; summary of the method: as §1
# [44] = Antitumor activity against human LXF 629L cells; format: functional, cell-based; summary of the method: as §1
# [45] = Antitumor activity against human CXF HT29 cells; format: functional, cell-based; settings: HT-29; summary of the method: as §1
# [46] = Antitumor activity against human RXF 1781L cells; format: functional, cell-based; summary of the method: as §1
structure (smiles),measurement,setting,value
COC1=C2C[C@@H](C)C[C@H](OC)[C@H](O)[C@@H](C)/C=C(\C)[C@H](OC(N)=O)[C@@H](OC)/C=C\C=C(/C)C(=O)NC(=CC1=O)C2=O [GELDANAMYCIN],IC50,[1],7000 nM
same,Kd,[2],1200 nM
CO[C@H]1[C@@H](OC)C[C@H](C)[C@@H](OC)C2=CC(=O)C=C(NC(=O)/C(C)=C/C=C\[C@H](C)[C@@H](OC(N)=O)/C(C)=C/[C@@H]1C)C2=O [MACBECIN],IC50,[1],2000 nM
same,IC50,[3],6.45 µg/mL
same,IC70,[3],41.2 µg/mL
same,IC90,[3],242 µg/mL
same,IC50,[4],0.456 µg/mL
same,IC70,[4],1.97 µg/mL
same,IC90,[4],41.2 µg/mL
same,IC50,[5],1.6 µg/mL
same,IC70,[5],4.56 µg/mL
same,IC90,[5],35.9 µg/mL
same,IC50,[6],< 0.01 µg/mL
same,IC70,[6],< 0.01 µg/mL
same,IC90,[6],31.6 µg/mL
same,IC50,[7],6.72 µg/mL
same,IC70,[7],20.5 µg/mL
same,IC90,[7],86.6 µg/mL
same,IC50,[8],< 0.01 µg/mL
same,IC70,[8],< 0.01 µg/mL
same,IC90,[8],37.3 µg/mL
same,IC50,[9],1.56 µg/mL
same,IC70,[9],9.15 µg/mL
same,IC90,[9],> 100 µg/mL
same,Activity,[10],Dose-dependent effect
same,IC50,[11],0.158 µg/mL
same,IC70,[11],3.32 µg/mL
same,IC90,[11],79.4 µg/mL
same,IC50,[12],< 0.01 µg/mL
same,IC70,[12],< 0.01 µg/mL
same,IC90,[12],2.37 µg/mL
same,IC50,[13],7.8 µg/mL
same,IC70,[13],25.7 µg/mL
same,IC90,[13],83.8 µg/mL
same,IC90,[14],10 µg/mL
same,IC50,[15],0.009 µg/mL
same,IC70,[15],1.41 µg/mL
same,IC90,[15],19.9 µg/mL
same,IC50,[16],1.61 µg/mL
same,IC70,[16],4.22 µg/mL
same,IC90,[16],11 µg/mL
same,IC50,[17],< 0.01 µg/mL
same,IC70,[17],< 0.01 µg/mL
same,IC90,[17],< 100 µg/mL
same,IC50,[18],2.11 µg/mL
same,IC70,[18],7.33 µg/mL
same,IC90,[18],61.6 µg/mL
same,IC50,[19],0.189 µg/mL
same,IC70,[19],1.86 µg/mL
same,IC90,[19],31.6 µg/mL
same,IC50,[20],< 0.01 µg/mL
same,IC70,[20],< 0.01 µg/mL
same,IC90,[20],7.36 µg/mL
same,Time,[21],20.4 days
same,IC50,[22],3.73 µg/mL
same,IC70,[22],25.1 µg/mL
same,IC90,[22],93.6 µg/mL
same,IC50,[23],2.4 µg/mL
same,IC70,[23],4.99 µg/mL
same,IC90,[23],100 µg/mL
same,Time,[24],2.3 days
same,IC50,[25],0.923 µg/mL
same,IC70,[25],6.06 µg/mL
same,IC90,[25],51.8 µg/mL
same,IC50,[26],0.527 µg/mL
same,IC70,[26],1.97 µg/mL
same,IC90,[26],7.63 µg/mL
same,IC50,[27],4.16 µg/mL
same,IC70,[27],19.3 µg/mL
same,IC90,[27],> 100 µg/mL
same,IC50,[28],1.24 µg/mL
same,IC70,[28],3.62 µg/mL
same,IC90,[28],10.6 µg/mL
same,IC50,[29],< 0.01 µg/mL
same,IC70,[29],0.857 µg/mL
same,IC90,[29],27.8 µg/mL
same,IC50,[30],0.297 µg/mL
same,IC70,[30],5.18 µg/mL
same,IC90,[30],57.8 µg/mL
same,IC50,[31],0.008 µg/mL
same,IC70,[31],14.2 µg/mL
same,IC90,[31],> 100 µg/mL
same,IC50,[32],16.6 µg/mL
same,IC70,[32],41.7 µg/mL
same,IC90,[32],105 µg/mL
same,IC50,[33],0.048 µg/mL
same,IC70,[33],1 µg/mL
same,IC90,[33],60 µg/mL
same,T/C,[34],32.2%
same,IC50,[35],0.577 µg/mL
same,IC70,[35],3.59 µg/mL
same,IC90,[35],139 µg/mL
same,Activity,[36],Dose-dependent effect
same,IC50,[37],3.35 µg/mL
same,IC70,[37],11.1 µg/mL
same,IC90,[37],90.1 µg/mL
same,IC50,[38],9.34 µg/mL
same,IC70,[38],26.4 µg/mL
same,IC90,[38],73.6 µg/mL
same,IC50,[39],13.9 µg/mL
same,IC70,[39],51.8 µg/mL
same,IC90,[39],193 µg/mL
same,Activity,[40],5.3%
same,IC50,[41],8.19 µg/mL
same,IC70,[41],25.6 µg/mL
same,IC90,[41],73 µg/mL
same,IC50,[42],16.2 µg/mL
same,IC70,[42],47.2 µg/mL
same,IC90,[42],138 µg/mL
same,IC50,[43],27.7 µg/mL
same,IC70,[43],59 µg/mL
same,IC90,[43],125 µg/mL
same,IC50,[44],0.005 µg/mL
same,IC70,[44],30.6 µg/mL
same,IC90,[44],114 µg/mL
same,IC50,[45],< 0.01 µg/mL
same,IC70,[45],0.292 µg/mL
same,IC90,[45],7.2 µg/mL
same,IC50,[46],4.33 µg/mL
same,IC70,[46],25.9 µg/mL
same,IC90,[46],127 µg/mL
